Assay [1] in a line: (§1) Displacement [3H]LY-186,126 from phosphodiesterase 4 of myocardial vesicles. Type of assay: tissue-based, Canis lupus familiaris, Myocardium. In short, it runs like this: (§2)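 Canine ventricular myocardial vesicles (mixed sarcolemmal and SR; stored at –80 °C), about 100 μg protein, incubated 60 min at 25 °C in 50 mM Tris-Cl pH 7.4, 5 mM MgCl2, 0.01% BSA with 10 nM [3H]-LY186126 (79.2 Ci/mmol). Competitors in DMSO were tested at 0.003–100 μM in half-log steps. Samples were filtered on GF/C and washed with cold phosphate. Specific binding is the part displaced by 100 μM indolidan. Run in triplicate; Ki from nonlinear least-squares fits.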

Assay [2] addresses T1, Phosphodiesterase 4 (Homo sapiens, UniProt P27815+Q08499+Q07343+Q08493). In words: Inhibition of sarcoplasmic reticulum Phosphodiesterase 4. Type of assay: protein assay, Canis lupus familiaris.
In assay [3] the target is T1, Phosphodiesterase 4. Described as §1. Type of assay: tissue-based, Canis lupus familiaris, Myocardium. The method in brief:
as §2

Assay [4] has as its target T1, Phosphodiesterase 4. Kind of assay: Binding affinity for sarcoplasmic reticulum phosphodiesterase 4 of canine ventricle. The format is protein assay, Canis lupus familiaris. The conditions noted are these: target entry is the homologue from another species.
Assay [5] addresses T1, Phosphodiesterase 4. In words: Binding affinity for Phosphodiesterase 4 of canine myocardial vesicles. Type of assay: protein assay, Canis lupus familiaris. The note with it: target entry is the homologue from another species. In short, it runs like this: as §2

SMILES strings stand for the structures.

In turn, `O=C1CCC(c2ccc3c(c2)CCC(=O)N3)=NN1` displayed a Ki in assay [1] of 2.5 nM. In the case of `CN1C(=O)C(C)(C)c2cc(C3=NNC(=O)CC3)ccc21`, the IC50 on Phosphodiesterase 4 [2] was found to be 760 nM. `CN1N=C(c2ccc3c(c2)CC(=O)N3)CCC1=O` had a Ki on Phosphodiesterase 4 [3] of 61400 nM.

Consider `CC1CC(=O)NN=C1c1ccc2c(c1)C(C)(C)C(=O)N2` (centres undefined), for which, on Phosphodiesterase 4 [3], the Ki was 0.54 nM. `CC1(C)C(=O)Nc2ccc(C3=NNC(=O)CC3)cc21` [INDOLIDAN] displayed an IC50 against Phosphodiesterase 4 [2] of 150 nM. Also, the Ki on Phosphodiesterase 4 [3] was found to be 5.4 nM.

On to `CC1CC(=O)NN=C1c1ccc2c(c1)C(C)(C)C(=O)N2C` (centres undefined), for which the IC50 against Phosphodiesterase 4 [2] is 120 nM. The Kd on Phosphodiesterase 4 [4] turned out to be 3.9 nM; on Phosphodiesterase 4 [5] it was 4.1 nM.
